From ChEMBL document CHEMBL2203173 (J Med Chem, 2012)

Columns and labels:
Mus musculus [1] = assay: Toxicity in BALB/c nu/nu mouse xenografted with human DMS53 cells assessed as change in hematopoetic cells in splenic red pulp at 3 mg/kg, iv administered for 5 days a week measured after 21 days by hematoxylin and eosin staining method; assay type: organism-based, DMS-53; parameters: dose 3 mg/kg, route intravenous; conditions: in vivo, 504 h
Method in brief: (§1)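 DMS-53 xenografts in nude mice; dosing started at 100 mm3 tumor volume. Agents given iv via tail vein, 5 days/week for 21 days, vehicle 30% propylene glycol/saline, vehicle-treated controls. Mice sacrificed day 21. Body and organ weights and hematological indices recorded. Spleen, kidney, liver, heart, lungs and brain were stained with H&E, Perls' and Gomori Trichrome and read by an independent veterinary pathologist.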

Mus musculus [2] = assay: Toxicity in BALB/c nu/nu mouse xenografted with human DMS53 cells assessed as change in platelet count at 6 mg/kg, iv administered for 5 days a week measured after 21 days; assay type: organism-based, DMS-53; parameters: dose 6 mg/kg, route intravenous; conditions: in vivo, 504 h
Method in brief: (§2)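 Nude mice carrying DMS-53 xenografts (treatment from 100 mm3) received iv tail-vein doses in 30% propylene glycol/saline, 5 days/week for 21 days. Hematological indices (RBC, hemoglobin, hematocrit, reticulocytes, WBC, platelets) were then compared with vehicle controls.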

Mus musculus [3] = assay: Toxicity in BALB/c nu/nu mouse xenografted with human DMS53 cells assessed as change in reticulocyte count at 3 mg/kg, iv administered for 5 days a week measured after 21 days; assay type: organism-based, DMS-53; parameters: dose 3 mg/kg, route intravenous; conditions: in vivo, 504 h; method in brief: as §2
Mus musculus [4] = assay: Toxicity in BALB/c nu/nu mouse xenografted with human DMS53 cells assessed as change in organ weight at 3 mg/kg, iv administered for 5 days a week measured after 21 days; assay type: organism-based, DMS-53; parameters: dose 3 mg/kg, route intravenous; conditions: in vivo, 504 h
Method in brief: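 DMS-53 xenograft-bearing nude mice, treatment started at 100 mm3 tumour volume: iv tail-vein dosing in 30% propylene glycol/saline, 5 days/week for 21 days. Organs were weighed at sacrifice and compared with vehicle-control mice.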

Mus musculus [5] = assay: Toxicity in BALB/c nu/nu mouse xenografted with human DMS53 cells assessed as change in body weight at 6 mg/kg, iv administered for 5 days a week measured after 21 days; assay type: organism-based, DMS-53; parameters: dose 6 mg/kg, route intravenous; conditions: in vivo, 504 h; method in brief: as §1
Mus musculus [6] = assay: Toxicity in BALB/c nu/nu mouse xenografted with human DMS53 cells assessed as change in spleen weight at 7.5 mg/kg, po administered for 3 times a week measured after 20 days; assay type: organism-based, DMS-53; parameters: dose 7.5 mg/kg, route oral; conditions: in vivo, 480 h
Method in brief: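 DMS-53 xenograft nude mice were gavaged 3 times/week in 30% propylene glycol/saline vehicle for 20 days and then sacrificed. Organ weights and histology of spleen, kidney, liver, heart, lungs and brain were compared with vehicle controls. n = 6-11 mice/condition.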

Mus musculus [7] = assay: Toxicity in BALB/c nu/nu mouse xenografted with human DMS53 cells assessed as change in RBC count at 10 mg/kg, po administered for 3 times a week measured after 20 days; assay type: organism-based, DMS-53; parameters: dose 10 mg/kg, route oral; conditions: in vivo, 480 h
Mus musculus [8] = assay: Toxicity in BALB/c nu/nu mouse xenografted with human DMS53 cells assessed as change in RBC count at 7.5 mg/kg, po administered for 3 times a week measured after 20 days; assay type: organism-based, DMS-53; parameters: dose 7.5 mg/kg, route oral; conditions: in vivo, 480 h
Mus musculus [9] = assay: Toxicity in BALB/c nu/nu mouse xenografted with human DMS53 cells assessed as change in hemoglobin level at 7.5 mg/kg, po administered for 3 times a week measured after 20 days; assay type: organism-based, DMS-53; parameters: dose 7.5 mg/kg, route oral; conditions: in vivo, 480 h
Method in brief: (§3)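 Nude mice bearing DMS-53 xenografts gavaged 3 times/week for 20 days, vehicle 30% propylene glycol/saline, vehicle controls, n = 6-11 mice/condition. Sacrifice on day 20. Organ weights and hematological indices recorded. Spleen, kidney, liver, heart, lungs and brain examined histologically, hearts stained with Gomori Trichrome for fibrosis.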

Mus musculus [10] = assay: Toxicity in BALB/c nu/nu mouse xenografted with human DMS53 cells assessed as change in brain histology at 6 mg/kg, iv administered for 5 days a week measured after 21 days by hematoxylin and eosin staining method; assay type: organism-based, DMS-53; parameters: dose 6 mg/kg, route intravenous; conditions: in vivo, 504 h; method in brief: as §1
Mus musculus [11] = assay: Toxicity in BALB/c nu/nu mouse xenografted with human DMS53 cells assessed as hepatocellular fibrosis at 6 mg/kg, iv administered for 5 days a week measured after 21 days by hematoxylin and eosin staining method; assay type: organism-based, DMS-53; parameters: dose 6 mg/kg, route intravenous; conditions: in vivo, 504 h
Method in brief: (§4)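 Nude mice with DMS-53 xenografts dosed by tail-vein iv injection in 30% propylene glycol/saline, starting at 100 mm3 tumour volume, 5 days/week for 21 days. Spleen, kidney, liver, heart, lungs and brain were stained with H&E, Perls' (Fe loading) and Gomori Trichrome (fibrosis) by standard methods, and an independent veterinary pathologist examined them.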

Mus musculus [12] = assay: Toxicity in BALB/c nu/nu mouse xenografted with human DMS53 cells assessed as hepatocellular necrosis at 3 mg/kg, iv administered for 5 days a week measured after 21 days by hematoxylin and eosin staining method; assay type: organism-based, DMS-53; parameters: dose 3 mg/kg, route intravenous; conditions: in vivo, 504 h; method in brief: as §4
Mus musculus [13] = assay: Toxicity in BALB/c nu/nu mouse xenografted with human DMS53 cells assessed as hepatocellular necrosis at 0.75 mg/kg, iv administered for 5 days a week measured after 21 days by hematoxylin and eosin staining method; assay type: organism-based, DMS-53; parameters: dose 0.75 mg/kg, route intravenous; conditions: in vivo, 504 h; method in brief: as §4
Mus musculus [14] = assay: Toxicity in BALB/c nu/nu mouse xenografted with human DMS53 cells assessed as vacuolation at 3 mg/kg, iv administered for 5 days a week measured after 21 days by hematoxylin and eosin staining method; assay type: organism-based, DMS-53; parameters: dose 3 mg/kg, route intravenous; conditions: in vivo, 504 h; method in brief: as §4
Mus musculus [15] = assay: Toxicity in BALB/c nu/nu mouse xenografted with human DMS53 cells assessed as cardiac fibrosis at 6 mg/kg, iv administered for 5 days a week measured after 21 days by […]; assay type: organism-based, Heart, DMS-53; parameters: dose 6 mg/kg, route intravenous; conditions: in vivo, 504 h
Method in brief: (§5)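 DMS-53 xenograft nude mice given agents iv by tail vein 5 days/week in 30% propylene glycol/saline for 21 days. At sacrifice, heart sections were stained with Gomori Trichrome to detect fibrosis. Spleen, kidney, liver, heart, lungs and brain were also stained with H&E and Perls' and examined by an independent veterinary pathologist.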

Mus musculus [16] = assay: Toxicity in BALB/c nu/nu mouse xenografted with human DMS53 cells assessed as body weight change at 10 mg/kg, po administered for 3 times a week measured after 20 days; conditions: in vivo, 480 h
Mus musculus [17] = assay: Toxicity in BALB/c nu/nu mouse xenografted with human DMS53 cells assessed as body weight change at 7.5 mg/kg, po administered for 3 times a week measured after 20 days; conditions: in vivo, 480 h
Mus musculus [18] = assay: Toxicity in BALB/c nu/nu mouse xenografted with human DMS53 cells assessed as change in hemoglobin level at 4 mg/kg, iv administered for 5 days a week measured after 21 days; assay type: organism-based, DMS-53; parameters: dose 4 mg/kg, route intravenous; conditions: in vivo, 504 h; method in brief: as §1
Mus musculus [19] = assay: Toxicity in BALB/c nu/nu mouse xenografted with human DMS53 cells assessed as change in hematocrit level at 20 mg/kg, po administered for 3 times a week measured after 20 days; assay type: organism-based, DMS-53; parameters: dose 20 mg/kg, route oral; conditions: in vivo, 480 h; method in brief: as §3
Mus musculus [20] = assay: Toxicity in BALB/c nu/nu mouse xenografted with human DMS53 cells assessed as change in lungs histology at 8 mg/kg, iv administered for 5 days a week measured after 21 days by hematoxylin and eosin staining method; assay type: organism-based, DMS-53; parameters: dose 8 mg/kg, route intravenous; conditions: in vivo, 504 h; method in brief: as §4
Mus musculus [21] = assay: Toxicity in BALB/c nu/nu mouse xenografted with human DMS53 cells assessed as vacuolation at 8 mg/kg, iv administered for 5 days a week measured after 21 days by hematoxylin and eosin staining method; assay type: organism-based, DMS-53; parameters: dose 8 mg/kg, route intravenous; conditions: in vivo, 504 h; method in brief: as §4
Mus musculus [22] = assay: Toxicity in BALB/c nu/nu mouse xenografted with human DMS53 cells assessed as cardiac fibrosis at 8 mg/kg, iv administered for 5 days a week measured after 21 days by […]; assay type: organism-based, Heart, DMS-53; parameters: dose 8 mg/kg, route intravenous; conditions: in vivo, 504 h; method in brief: as §5
Mus musculus [23] = assay: Toxicity in BALB/c nu/nu mouse xenografted with human DMS53 cells assessed as change in hematopoetic cells in splenic red pulp at 4 mg/kg, iv administered for 5 days a week measured after 21 days by hematoxylin and eosin staining method; assay type: organism-based, DMS-53; parameters: dose 4 mg/kg, route intravenous; conditions: in vivo, 504 h; method in brief: as §1

For `CCN(C)C(=S)NN=C(c1ccccn1)c1ccccn1.Cl`, the Activity (Mus musculus [1]) was “Non-toxic”, the Activity (Mus musculus [2]) was “Non-toxic” and the Activity (Mus musculus [3]) was “Non-toxic”. The Activity (Mus musculus [4]) was “Toxic”, the Activity (Mus musculus [5]) was “Non-toxic” and the Activity (Mus musculus [6]) was “Toxic”. For the same compound, the Activity (Mus musculus [7]) was “Toxic”, the Activity (Mus musculus [8]) was “Non-toxic” and the Activity (Mus musculus [9]) was “Toxic”. For the same compound, the Activity (Mus musculus [10]) was “Non-toxic”, the Activity (Mus musculus [11]) was “Non-toxic” and the Activity (Mus musculus [12]) was “Non-toxic”. For the same compound, the Activity (Mus musculus [13]) was “Non-toxic”, the Activity (Mus musculus [14]) was “Non-toxic” and the Activity (Mus musculus [15]) was “Non-toxic”. For the same compound, the Activity (Mus musculus [16]) was “Non-toxic” and the Activity (Mus musculus [17]) was “Non-toxic”.
In the case of `CN(C(=S)NN=C(c1ccccn1)c1ccccn1)C1CCCCC1.Cl`, the Activity (Mus musculus [18]) is reported as “Non-toxic”, the Activity (Mus musculus [19]) is reported as “Non-toxic” and the Activity (Mus musculus [20]) is reported as “Non-toxic”. The Activity (Mus musculus [21]) was “Toxic”, the Activity (Mus musculus [22]) was “Non-toxic” and the Activity (Mus musculus [23]) was “Non-toxic”.
